One series concerns A549. Briefly: Cytotoxicity against human A549 cells. It is filed as functional. As to conditions: read-out: ED50 (the source's name). A digest of the protocol:
(§1)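 Human tumor cell cytotoxicity run by the Purdue Cancer Center's cell culture laboratory using standard protocols, with adriamycin as the positive standard. A-549, MCF-7 and HT-29 were each tested under a separately cited protocol.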

A further series deals with HT-29. Briefly: Cytotoxicity against human HT-29 cells. As to conditions: read-out: ED50 (the source's name). It is filed as functional. In a few lines:
as §1

Series [1] can be described thus: Toxicity against brine shrimp. The format is organism-based. As to conditions: artemia, in vivo. A digest of the protocol:
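Brine shrimp lethality assay run in-house following a published method. The positive standard, adriamycin, was dissolved directly in sea water and tested immediately.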

Another series deals with MCF7. Briefly: Cytotoxicity against human MCF7 cells. It is filed as functional. As to conditions: read-out: ED50 (the source's name). In a few lines: as §1

Each structure is given as a SMILES string. ≈ marks a conversion by molar mass, not a printed value. Some results are limits rather than exact numbers.

Usually LC50 stands for the concentration that kills 50% of the test population. High values mean a less lethal substance, low ones a more lethal substance.

Take `O=C1C[C@H]2C[C@@H](O1)[C@H](O)[C@H](c1ccccc1)O2`: the EC50 with A549 is 27.2 mg/L (≈ 116 µM); with HT-29, 7.38 mg/L (≈ 31.5 µM); in the series with MCF7, 25.4 mg/L (≈ 108 µM). Besides, in series [1], the LC50 was above 500 mg/L.
In the same order, the values of `O=C1C[C@@H]2O[C@@H]([C@H](O)c3ccccc3)[C@@H](O)[C@@H]2O1` (relative stereo) are 85.5 mg/L (≈ 342 µM), above 100 mg/L, 49.1 mg/L (≈ 196 µM) and 475 mg/L (≈ 1900 µM).
In the same order, the values of `O=C1C=CC[C@H]([C@H](O)[C@H](O)c2ccccc2)O1` [GONIODIOL] are 0.122 mg/L (≈ 0.521 µM), 2.45 mg/L (≈ 10.5 µM), 8.27 mg/L (≈ 35.3 µM) and above 500 mg/L.
On to `COc1cccc2c1C(=O)c1c(O)c3c(c(O)c1C2=O)C[C@@](O)(C(=O)CO)C[C@@H]3O[C@H]1C[C@H](N)[C@H](O)[C@H](C)O1` [DOXORUBICIN], for which the EC50 in the series with A549 came to 0.00684 mg/L (≈ 0.0126 µM); in the series on HT-29, 0.00416 mg/L (≈ 0.00765 µM); with MCF7, 0.0177 mg/L (≈ 0.0326 µM).

Values taken from ChEMBL document CHEMBL1158970, “Two new styryl lactones, 9-deoxygoniopypyrone and 7-epi-goniofufurone, from Goniothalamus giganteus” (J Nat Prod, 1991).
